Data from ChEMBL document CHEMBL3734694, “Design, synthesis, and anticancer evaluation of long-chain alkoxylated mono-carbonyl analogues of curcumin” (Eur J Med Chem, 2015).

Columns and labels:
[1] = Cytotoxicity against human SW620 cells assessed as inhibition of cell proliferation at 10 uM incubated for 72 hrs by MTS assay; type: functional; details: SW-620, 72 h
Procedure, shortened: (§1)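 Single-concentration MTS screen at 10 μM. Cells in RPMI-1640 with 10% FBS, seeded at 4000 cells/well in triplicate, attached overnight, then exposed for 72 h at 37°C, 5% CO2. MTS for 4 h; absorbance 490 nm. Reported as % inhibition.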

[2] = Cytotoxicity against human MGC803 cells assessed as inhibition of cell proliferation at 10 uM incubated for 72 hrs by MTS assay; type: functional; details: MGC-803, 72 h; procedure, shortened: as §1
[3] = tested on: CT26; assay: Cytotoxicity against mouse CT26 cells at 10 uM assessed as inhibition of cell proliferation incubated for 72 hrs by MTS assay; type: functional; details: CT26, 72 h; procedure, shortened: as §1
[4] = Cytotoxicity against human SGC7901 cells assessed as inhibition of cell proliferation at 10 uM incubated for 72 hrs by MTS assay; type: functional; details: SGC-7901, 72 h; procedure, shortened: as §1
[5] = Cytotoxicity against human MGC803 cells assessed as inhibition of cell proliferation incubated for 72 hrs by MTS assay; type: functional, cell-based; details: MGC-803, 72 h
Procedure, shortened: (§2)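 Cells in RPMI-1640 with 10% heat-inactivated FBS at 37°C, 5% CO2. Seeded at 4000 cells/well in triplicate and attached overnight. Exposed to various concentrations for 72 h. MTS added for a further 4 h; absorbance at 490 nm. IC50 = concentration for 50% growth inhibition, as mean ± SEM of three independent tests.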

[6] = Cytotoxicity against human SGC7901 cells assessed as inhibition of cell proliferation incubated for 72 hrs by MTS assay; type: functional, cell-based; details: SGC-7901, 72 h; procedure, shortened: as §2
[7] = Cytotoxicity against human SW620 cells assessed as inhibition of cell proliferation incubated for 72 hrs by MTS assay; type: functional, cell-based; details: SW-620, 72 h; procedure, shortened: as §2
[8] = tested on: CT26; assay: Cytotoxicity against mouse CT26 cells assessed as inhibition of cell proliferation incubated for 72 hrs by MTS assay; type: functional, cell-based; details: CT26, 72 h; procedure, shortened: as §2
[9] = Cytotoxicity against human GES-1 cells assessed as inhibition of cell proliferation incubated for 72 hrs by MTS assay; type: functional, cell-based; details: GES1, 72 h; procedure, shortened: as §2

Compound | inhibition at 10 µM [1] [%] | inhibition at 10 µM [2] [%] | inhibition at 10 µM [3] [%] | inhibition at 10 µM [4] [%] | IC50 [5] [µM] | IC50 [6] [µM] | IC50 [7] [µM] | IC50 [8] [µM] | IC50 [9] [µM]
COc1cc(/C=C2\CCC/C(=C\c3ccc(OCCCN4CCN(C)CC4)c(OC)c3)C2=O)ccc1OCCCBr | 48.1 | -7.15 | 37.3 | 15.7 |  |  |  |  | 
COc1cc(/C=C2\CCC/C(=C\c3cccc(OC)c3OC)C2=O)ccc1OCCCN1CCOCC1 | 22.5 | -9.26 | 57.2 | -6.53 |  |  |  |  | 
CCCN(CCC)CCCOc1ccc(/C=C2\CCC/C(=C\c3ccc(OCCCN(CCC)CCC)c(OC)c3)C2=O)cc1OC | 10.3 | -18.4 | 8.04 | 2.83 |  |  |  |  | 
COc1cc(/C=C2\CCC/C(=C\c3ccc(OCCCN4CCCCC4)c(OC)c3)C2=O)ccc1OCCCBr | 50 | 26.9 | 61.2 | 24.4 |  |  |  |  | 
COc1cc(/C=C2\CCC/C(=C\c3ccc(OCCCN4CCOCC4)c(OC)c3)C2=O)ccc1OCCCBr | 72.7 | 51.2 | 65.2 | 61.9 | 10.2 | 11 | 5.64 | 10.5 | 10
COc1cc(/C=C2\CCC/C(=C\c3ccc(OCCCBr)c(OC)c3)C2=O)ccc1OCCCBr | 61.2 | -8.68 | 49.8 | 18.9 |  |  |  |  | 
COc1ccc(/C=C/C(=O)/C=C/c2ccc(OCCCN3CCOCC3)c(OC)c2)cc1OC | 84.8 | 53.8 | 79.7 | 66.1 | 7.14 | 5.99 | 2.8 | 3.13 | 7.81
COc1cc(/C=C/C(=O)/C=C/c2ccc(C(C)(C)C)cc2)ccc1OCCCN1CCOCC1 | 84.8 | 84.2 | 90.7 | 76.2 | 2.45 | 2.77 | 1.62 | 3.26 | 3.03
COc1cc(/C=C2\CC/C(=C\c3ccc(OCCCn4ccnc4)c(OC)c3)C2=O)ccc1OCCCBr | 65.7 | 7.1 | 87.1 | 14 |  |  |  |  | 
COc1cc(/C=C/C(=O)CC(=O)/C=C/c2ccc(O)c(OC)c2)ccc1O [CURCUMIN] |  |  |  |  | 31.4 | 24.4 | 12.5 | 7.7 | 27.9
COc1cc(/C=C2\CCC/C(=C\c3ccc(OCCCN4CCOCC4)c(OC)c3)C2=O)ccc1OCCCN1CCOCC1 | 85.7 | 78.1 | 93.3 | 81.8 | 2.06 | 4.96 | 1.98 | 2.69 | 3.02
COc1cc(OC)c(/C=C/C(=O)/C=C/c2ccc(OCCCN3CCOCC3)c(OC)c2)c(OC)c1 | 33.9 | 5.96 | 65.8 | 9.22 |  |  |  |  | 
COc1ccccc1/C=C/C(=O)/C=C/c1ccc(OCCCBr)c(OC)c1 | 81.5 | 80.1 | 77.2 | 74.8 | 6.69 | 2.84 | 3.53 | 6.39 | 4.11
O=C1/C(=C/c2ccc(OCCBr)cc2)CCC/C1=C\c1ccc(OCCBr)cc1 | 0.12 | 0.05 | 58.3 | 10.8 |  |  |  |  | 
COc1cc(/C=C2\CC/C(=C\c3ccccc3C(F)(F)F)C2=O)ccc1OCCCN1CCOCC1 | 34.9 | 4.98 | 4.71 | 29.7 |  |  |  |  | 
COc1cc(/C=C2\CCC/C(=C\c3ccc(OCCCn4ccnc4)c(OC)c3)C2=O)ccc1OCCCn1ccnc1 | 82.4 | 88.5 | 90.9 | 85 | 2.21 | 3.38 | 2.79 | 3.59 | 2.87
COc1ccccc1/C=C/C(=O)/C=C/c1ccc(OCCBr)c(OC)c1 | 83.7 | 76.2 | 70.5 | 78.7 | 5.52 | 4.52 | 4.43 | 4.51 | 4.04
